SENP1 inh: blocks the human SENP1 SUMO protease catalytic domain | recombinant SENP1 catalytic domain, CyPet-SUMO1-YPet FRET cleavage | Q9P0U3 | actives 0.21% (n = 360,000) | inhibition, % at 10 µM | AID 624204;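 active means inhibition at least 30% at 10 µM, raw YFP signal under a set limit, fluorescence ratio 0.5 to 1.5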
Target sequence (Q9P0U3 419-644 limits assumed): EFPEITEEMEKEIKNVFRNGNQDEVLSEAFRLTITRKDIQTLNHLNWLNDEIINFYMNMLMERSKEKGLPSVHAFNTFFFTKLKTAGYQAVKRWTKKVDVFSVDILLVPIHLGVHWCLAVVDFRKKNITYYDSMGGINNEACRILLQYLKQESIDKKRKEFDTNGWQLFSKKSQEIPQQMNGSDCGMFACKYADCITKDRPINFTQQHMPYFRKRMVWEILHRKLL
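Compound: 10 µM single point, 0.5% DMSO; Test system: hSENP1 catalytic domain, recombinant; Timing: 50 min reaction at room temperature; Technique: FRET, CFP and YFP emission; Control set: no-enzyme wells low, DMSO-plus-enzyme wells high control.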
SENP6 inh: SENP6 protease inhibition. Recombinant SENP6 catalytic domain, aminoluciferin luminescence. actives 1.8% (n = 330,000). Q9GZR1. inhibition, % at 10 µM;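 active means inhibition above about 50% at the single tested dose, limit read from the data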
SENP8 block-1: inhibitors of human SENP8 protease | AID 602440 | recombinant SENP8, Nedd8 substrate fluorescence | actives 0.64% (n = 360,000) | inhibition, % at 20 µM | Q96LD8; in the data active means inhibition mostly above about 40%, no sharp cut-off; inactive means mostly below about 27%
Target sequence (Q96LD8 whole entry, looked up): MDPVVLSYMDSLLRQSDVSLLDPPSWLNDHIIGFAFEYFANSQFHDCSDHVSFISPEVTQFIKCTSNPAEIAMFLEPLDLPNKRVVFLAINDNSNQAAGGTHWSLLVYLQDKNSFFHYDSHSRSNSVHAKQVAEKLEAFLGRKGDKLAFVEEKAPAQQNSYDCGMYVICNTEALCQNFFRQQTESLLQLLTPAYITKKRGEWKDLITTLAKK
SENP8 block-2: blocks the human protease SENP8 | AID 2540 | actives 1.2% (n = 330,000) | inhibition, % at 10 µM | purified SENP8, Z-RLRGG-aminoluciferin cleavage, luminescence; in the data active means inhibition above about 50%
SENP7 block: inhibitors of human SENP7 protease. AID 434973. Q9BQF6. inhibition, % at 5 µM. recombinant SENP7, Z-RLRGG-aminoluciferin luminescence, 40 min. actives 1.5% (n = 330,000);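 active means inhibition above about 50% at the single test dose, limit read from the data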
SENP8 conf: human SENP8 inhibition, confirmed; shares compounds with SENP7 block; Recombinant SENP8, Z-RLRGG-aminoluciferin luminescence, 60 min; inhibition, % at 12.5 µM; actives 40% (n = 6,200); AID 488912;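 active means mean inhibition across replicates above about 50%, limit read from the data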
SENP6 conf: human SENP6 inhibition, confirmed. shares compounds with SENP7 block. recombinant SENP6, Z-RLRGG-aminoluciferin luminescence. inhibition, % at 12.5 µM. actives 58% (n = 6,200)
SENP7 conf: confirmation of human SENP7 protease inhibitors; shares compounds with SENP7 block; recombinant SENP7, Z-RLRGG-aminoluciferin luminescence, 40 min; inhibition, % at 12.5 µM; actives 69% (n = 6,200)
Casp3 select: caspase-3 inhibition (SENP selectivity assay). shares compounds with SENP7 block. purified caspase-3, Z-DEVD-aminoluciferin luminescence, 60 min. inhibition, % at 12.5 µM. actives 60% (n = 6,200). AID 488918;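 active means mean inhibition above about 50%, limit read from the data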
SENP luc ctr: luminescence interference (SENP counter-screen); Pre-incubated SENP8/Z-RLRGG-aminoluciferin, luciferase luminescence interference; shares compounds with SENP7 block; AID 488919; actives 39% (n = 6,200); inhibition, % at 12.5 µM;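 active means mean inhibition above about 50% when retested at one dose, limit read from the data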
Of the large screens only hits and unclear results are named; the others gave an inactive call (follow-up assays come after a bar, where shown). A selection: hits, their analogues and other compounds. The true share with any hit is near 2.5%.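 How the source made its calls, unless noted: active means mean inhibition above about 50% in the one-dose retest (limit read from the data); inactive means the rest.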

O=C1NC(=O)C(Cc2ccccc2)(c2cccnc2)N1 (centres undefined)	none
N#Cc1ccsc1NC(=O)COC(=O)c1cc(Br)ccc1O	SENP6 inh 95, SENP8 block-2 89, SENP7 block 85 | SENP8 conf 75 | SENP6 conf 82 | SENP7 conf 87 | Casp3 select 70 | SENP luc ctr inactive
O=C1C=C(c2ccccc2C(F)(F)F)C[C@@H](c2ccc3c(c2)OCO3)C1	none
Cc1ccc(-c2nc(-c3ccccn3)no2)cc1	SENP6 inh 99, SENP8 block-2 98, SENP7 block 99 | SENP8 conf inactive | SENP6 conf 101 | SENP7 conf 103 | Casp3 select 100 | SENP luc ctr 99
O=C(O)c1ccc(CSc2nc3ccccc3o2)cc1	SENP6 inh 74.6, SENP8 block-2 54.3 | SENP8 conf 65.9 | SENP6 conf 63.7 | SENP7 conf 85.6 | Casp3 select 82.6 | SENP luc ctr 69.8
CCOC(=O)CNC(=O)CSc1ncnc2c1cnn2-c1ccc(Cl)cc1	none
O=C(Nc1ccccc1)C(=O)Nc1ccc2c(c1)N(C(=O)C1CC1)CCC2	SENP6 inh 98, SENP8 block-2 96, SENP7 block 99 | SENP8 conf 56 | SENP6 conf 100 | SENP7 conf 103 | Casp3 select 98 | SENP luc ctr inactive
Oc1cc(Nc2ccccc2)cc2cccnc12	none
Cc1ccn2cc(-c3ccc(Br)cc3)nc2c1	SENP6 inh 92, SENP8 block-2 94, SENP7 block 97 | SENP8 conf 56 | SENP6 conf 94 | SENP7 conf 96 | Casp3 select 94 | SENP luc ctr inactive
COc1ccc(C(=O)N/C(=C/c2cccnc2)C(=O)N2CCN(C)CC2)cc1OC	none
CCC(C(=O)Nc1c(C)cccc1C)n1c(-c2ccc(=O)[nH]c2)nc2ccccc21 (centres undefined)	none (no result: SENP6 inh, SENP8 block-2, SENP7 block)
Fc1ccc2nc(Nc3nc4cc5c(cc4s3)OCO5)sc2c1	none
O=C(Nc1ccc(F)cc1)c1nsc(Cl)c1Cl	SENP6 inh 94, SENP8 block-2 84, SENP7 block 83 | SENP8 conf 62 | SENP6 conf 87 | SENP7 conf 97 | Casp3 select 90 | SENP luc ctr 57
COc1cccc(-c2nnc(SCC(=O)NCc3ccc4c(c3)OCO4)n2Cc2ccco2)c1	none
Cc1nc2ccc(-c3nc4ccccc4o3)cc2[nH]1	SENP7 block 61.7 | SENP8 conf 62.8 | SENP6 conf 59.3 | SENP7 conf 84.3 | Casp3 select 59.9 | SENP luc ctr 64.5
CCCCc1ccc(-c2ccc(C)cc2O)nc1	SENP8 block-2 53, SENP7 block 72 | SENP8 conf inactive | SENP6 conf inactive | SENP7 conf inactive | Casp3 select inactive | SENP luc ctr inactive
Cn1cc(Cl)c(C(=O)N/N=C/c2ccc3c4c(cccc24)CC3)n1	SENP7 block 53 | SENP8 conf inactive | SENP6 conf inactive | SENP7 conf inactive | Casp3 select inactive | SENP luc ctr inactive
O=C(O/N=C/c1ccc(Br)cc1)c1ccc(F)cc1	SENP7 block 75.7 | SENP8 conf inactive | SENP6 conf inactive | SENP7 conf inactive | Casp3 select inactive | SENP luc ctr inactive
COc1ccccc1-c1cnc(C(O)c2cc(C)ccc2C)[nH]1 (centres undefined)	none (no result: SENP6 inh, SENP8 block-2, SENP7 block)
O=C1C(C=Nc2ccccc2O)=C(O)c2ccccc21	SENP6 inh 96, SENP8 block-1 45, SENP8 block-2 95 | SENP8 conf 88 | SENP6 conf 95 | SENP7 conf 100 | Casp3 select 95 | SENP luc ctr 96
COc1ccc(NC(=O)CC2C(=O)N(C)C(=S)N2Cc2ccc3c(c2)OCO3)cc1 (centres undefined)	none
COC(=O)c1c(C(=O)OC)c(-c2cccc(Cl)c2)n2c1CS(=O)(=O)C2	none

Assay outcomes (PubChem)
